# Assay results collected from several papers.
# Protocols differ between the studies behind these lines.
# Effect on: microbial growth
Structure (SMILES),organism,assay,system,conditions,MIC
CC1=CC(=O)[C@H]2O[C@]1(C)O[C@H]([C@H](C)/C=C(C)/C=C/C(O)=C1/C(=O)CNC1=O)[C@H]2C,Bacillus anthracis,,34F2,,6.25 µM
O=C1NN=C(N=Cc2ccc(O)cc2O)C1=NNn1c(-c2ccccc2)nc2ccccc2c1=O,Vibrio cholerae,broth dilution,,24 h,53.5 µM
CN[C@@H]1[C@H](O)[C@H](NC)[C@H]2O[C@@]3(O)C(=O)C[C@@H](C)O[C@H]3O[C@@H]2[C@H]1O,Streptococcus pyogenes,broth dilution,ATCC700294,,25 µg/mL
CC(=O)NCN1N=C(C)C(=NNn2c(-c3ccccc3)nc3ccccc3c2=O)C1=O,Vibrio cholerae,broth dilution,,24 h,59.9 µM
CC1=CC[C@H]2O[C@]1(C)O[C@H]([C@H](C)/C=C(C)/C=C/C(O)=C1/C(=O)CNC1=O)[C@H]2C,Bacillus anthracis,,34F2,,3.13 µM
O=C(CCCCCCCCCCOc1ccccc1)CP(=O)(O)O,Bacillus anthracis,,STERNE34F2,,> 200 µg/mL
CC1=NN(CNC(=O)c2ccccn2)C(=O)C1=NNn1c(-c2ccccc2)nc2ccccc2c1=O,Vibrio cholerae,broth dilution,,24 h,52 µM
CCCCCCCC(=O)NP(=O)(O)O,Bacillus anthracis,,STERNE34F2,,> 200 µg/mL
CNC(=O)[C@@H](C)[C@H]1C(=O)/C(=C(O)/C=C/C(C)=C/[C@@H](C)[C@H]2O[C@@]3(C)O[C@H](C=C[C@@]34CO4)[C@@H]2C)C(=O)N1[C@@H]1CC[C@H](O)[C@H](C)O1,Bacillus anthracis,,34F2,,> 100 µM
CCCCCCCCCCCC(=O)C(F)(F)P(=O)(O)O,Bacillus anthracis,,STERNE34F2,,200 µg/mL
CC(/C=C/C(O)=C1/C(=O)CNC1=O)=C\[C@@H](C)[C@H]1O[C@@]2(C)O[C@H](C(=O)[C@@H]3O[C@@]32C)[C@@H]1C,Bacillus anthracis,,34F2,,12.5 µM
CC1=NN(CNc2ccccc2[N+](=O)[O-])C(=O)C1=NNn1c(-c2ccccc2)nc2ccccc2c1=O,Vibrio cholerae,broth dilution,,24 h,50.4 µM
CCCCCC/C=C\CCCCCCCCCC(=O)NP(=O)(O)O,Bacillus anthracis,,STERNE34F2,,100 µg/mL
